Measured values taken from ChEMBL document CHEMBL4732089, “Novel σ antagonists designed for tumor therapy: Structure - activity relationships of aminoethyl substituted cyclohexanes” (Eur J Med Chem, 2021).
Active and inactive are the calls of the source. No cut-off for these calls is given here.

Legend:
[1] = target: Sigma non-opioid intracellular receptor 1 (Cavia porcellus, UniProt Q60492); assay: Displacement of [3H]-pentazocine from sigma1 receptor in guinea pig brain membrane incubated for 120 mins by liquid scintillation counting method; assay type: cell membranes
Sigma non-opioid intracellular receptor 1, sequence (Q60492 whole entry): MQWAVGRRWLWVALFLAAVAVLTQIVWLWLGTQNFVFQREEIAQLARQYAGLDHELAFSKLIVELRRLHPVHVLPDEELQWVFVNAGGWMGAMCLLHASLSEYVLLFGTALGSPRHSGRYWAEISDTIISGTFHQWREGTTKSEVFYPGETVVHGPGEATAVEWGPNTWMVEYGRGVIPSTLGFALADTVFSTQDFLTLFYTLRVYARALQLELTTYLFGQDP

[2] = target: T1, Sigma intracellular receptor 2 (Rattus norvegicus, UniProt Q5U3Y7); assay: Displacement of [3H]-di-o-tolylguanidine from sigma2 receptor in rat liver membrane incubated for 120 mins by liquid scintillation counting method relative to control; assay type: cell membranes
T1 sequence (Q5U3Y7 whole entry): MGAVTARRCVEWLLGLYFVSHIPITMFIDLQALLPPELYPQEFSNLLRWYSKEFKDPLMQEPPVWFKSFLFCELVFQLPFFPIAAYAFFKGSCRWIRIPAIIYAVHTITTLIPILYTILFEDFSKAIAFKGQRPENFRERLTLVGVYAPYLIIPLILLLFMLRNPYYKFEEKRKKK
Summary of the method: (§1)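 Competitive binding with [3H]di-o-tolylguanidine on rat liver membranes. Single-concentration values are % inhibition of radioligand binding at 1 µM test compound. Ki values are n = 3 (±SEM), except low-affinity compounds, which were measured once.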

[3] = species: Sus scrofa; assay: Displacement of [3H]-MK-801 from NMDA receptor PCP binding site in pig brain cortex at 1 uM incubated for 150 mins by liquid scintillation counting method relative to control; assay type: tissue-based
[4] = target: T2, Sigma intracellular receptor 2 (Rattus norvegicus) (UniProt Q5U3Y7); assay: Displacement of [3H]-di-o-tolylguanidine from sigma2 receptor in rat liver membrane at 1 uM incubated for 120 mins by liquid scintillation counting method relative to control; assay type: cell membranes; summary of the method: as §1
T2 sequence (whole entry): T1 sequence (Q5U3Y7 whole entry)

[5] = system: DU-145; assay: Antiproliferative activity against human DU145 cells assessed as reduction in cell viability at 10 uM incubated for 72 hrs by SRB assay; assay type: functional, cell-based
Summary of the method: (§2)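 Cells from ATCC were grown in RPMI 1640 with 10% FBS, glutamine and penicillin-streptomycin. Seeding was 1×10^3 (lung) or 2×10^3 (prostate) cells/well. After 24 h, compounds were added at 10 µM for 72 h. Cells were fixed with 10% TCA and stained with sulforhodamine B for 30 min. Dye was solubilized in Tris base and OD read at 510 nm. Results are expressed as % of DMSO-treated cells.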

[6] = Selectivity for sigma1 receptor in guinea pig brain membrane over sigma2 receptor in rat liver membrane; assay type: cell membranes
[7] = Drug metabolism in mouse liver microsomes assessed as metabolite 2-((1R,3S)-3-phenylcyclohexyl)ethanamine formation measured after 90 mins in presence of NADPH by LC-MS analysis; assay type: ADME, Microsome; conditions: 1.5 h
Summary of the method: (§3)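 Incubation with mouse liver microsomes and NADPH for 90 min at 37 °C. Metabolites were identified by LC-MS with collision-induced dissociation.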

[8] = Drug metabolism in mouse liver microsomes assessed as metabolite 4-((1S,3R)-3-(2-(benzylamino)ethyl)cyclohexyl)benzene-1,2-diol formation measured after 90 mins in presence of NADPH by LC-MS analysis; assay type: ADME, Microsome; conditions: 1.5 h; summary of the method: as §3
[9] = n-octanol/aqueous buffer distribution coefficient, log D of compound at pH 7.4 by LC-MS analysis; assay type: physicochemical
Summary of the method: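 Micro shake-flask method using 20 mM MOPS buffer pH 7.4 and n-octanol, mutually pre-saturated for 24 h. DMSO was kept below 1%. Three buffer:octanol volume ratios (1:1, 1:2, 2:1) were each run three times (n = 9). Tubes were vortexed 2 min and centrifuged 10 min at 20 °C. The aqueous layer was quantified by LC-MS against a matrix-matched calibration, and logD calculated from that concentration.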

[10] = Metabolic stability in mouse liver microsomes assessed as parent compound remaining measured after 90 mins in presence of NADPH
[11] = system: PC-3; assay: Antiproliferative activity against human PC-3 cells assessed as reduction in cell viability at 10 uM incubated for 72 hrs by SRB assay; assay type: functional, cell-based
Summary of the method: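 PC3 prostate cancer cells grown adherent in RPMI 1640 with 2% glutamine, 10% FBS and 1% penicillin-streptomycin. Seeded at 2 × 10^3 cells/well; compound added at 10 µM 24 h later for 72 h. Cells fixed in 10% TCA, stained with sulforhodamine B 30 min, washed with 1% acetic acid, dye solubilised in Tris base, OD read at 510 nm; viability given as % of DMSO-treated cells.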

[12] = target: Sigma non-opioid intracellular receptor 1 (Rattus norvegicus) (UniProt Q9R0C9); assay: Agonist activity at sigma1 receptor in rat PC12 cells assessed as reduction in KCl-induced Ca2+ influx at 10 nM measured after 30 mins by Fura2AM dye based fluorescence microscopic analysis; assay type: cell-based; conditions: PC-12
Sigma non-opioid intracellular receptor 1 (Rattus norvegicus), sequence (Q9R0C9 whole entry, the tested form may be a part): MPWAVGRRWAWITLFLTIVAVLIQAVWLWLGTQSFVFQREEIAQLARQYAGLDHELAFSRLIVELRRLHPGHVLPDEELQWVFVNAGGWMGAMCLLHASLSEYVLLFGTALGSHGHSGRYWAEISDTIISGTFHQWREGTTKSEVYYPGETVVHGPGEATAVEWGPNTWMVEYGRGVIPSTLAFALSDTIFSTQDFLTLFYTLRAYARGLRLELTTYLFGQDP
Summary of the method: (§4)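 Single PC12 cells loaded with 0.5 µM fura-2-AM plus 0.01% Pluronic F-127, 30 min, 37 °C, in HEPES saline pH 7.4 (138 mM NaCl, 6 mM KCl, 2 mM CaCl2). Cells were then washed 30 min and perfused. Test compounds were at 10 nM, and Ca2+ influx was triggered with KCl. Excitation was at 340/380 nm and emission at 510 nm. The F340/F380 ratio was calibrated with KD 224 nM. 10–20 cells per slide, ≥5 independent experiments.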

[13] = target: Sigma non-opioid intracellular receptor 1 (Rattus norvegicus) (UniProt Q9R0C9); assay: Antagonist activity at sigma1 receptor in rat PC12 cells assessed as reduction in opipramol activity by measuring increase in Ca2+-influx at 10 nM measured after 30 mins in presence of KCl by Fura2AM dye based fluorescence microscopic analysis relative to control; assay type: cell-based; design: scale not given: the % may be the effect or the level left; summary of the method: as §4
[14] = system: CWR22R; assay: Antiproliferative activity against human 22Rv1 cells assessed as reduction in cell viability at 10 uM incubated for 72 hrs by SRB assay; assay type: functional, cell-based; summary of the method: as §2
[15] = system: NCI-H358; assay: Antiproliferative activity against human NCI-H358 cells assessed as reduction in cell viability at 10 uM incubated for 72 hrs by SRB assay; assay type: functional, cell-based; summary of the method: as §2
[16] = system: NCI-H441; assay: Antiproliferative activity against human NCI-H441 cells assessed as reduction in cell viability at 10 uM incubated for 72 hrs by SRB assay; assay type: functional, cell-based; summary of the method: as §2
[17] = system: NCI-H522; assay: Antiproliferative activity against human NCI-H522 cells assessed as reduction in cell viability at 10 uM incubated for 72 hrs by SRB assay; assay type: functional, cell-based; summary of the method: as §2

Row | Ki [1] | Ki [2] | inhibition [3] | SMILES | Activity [5] | also measured
1 | 0.0018 µM | 0.057 µM | – | c1ccc(CNCC[C@@H]2CCC[C@@H](c3ccccc3)C2)cc1 [listing 1 of 2 here] | – | –
2 | 0.0013 µM | 0.047 µM | – | c1ccc(CNCC[C@H]2CCC[C@@H](c3ccccc3)C2)cc1 | Active | Selectivity ratio [6]: 35
3 | 0.00061 µM | 0.049 µM | – | c1ccc(CNCC[C@@H]2CCC[C@H](c3ccccc3)C2)cc1 [listing 1 of 2 here] | – | Drug metabolism [7]: Metabolite_Detected; Drug metabolism [8]: Metabolite_Detected; logD [9]: 3.23; remaining at 1.5 h [10]: 43%
4 | 0.0014 µM | 0.046 µM | – | c1ccc(CNCC[C@H]2CCC[C@H](c3ccccc3)C2)cc1 | inactive | logD [9]: 3.34; Selectivity ratio [6]: 35
5 | 0.0024 µM | 0.268 µM | – | c1ccc(CNCC[C@@H]2CCC[C@@H](c3ccccc3)C2)cc1 (relative stereo) [listing 1 of 2 here] | – | –
6 | 0.0018 µM | 0.13 µM | – | c1ccc(CNCC[C@@H]2CCC[C@H](c3ccccc3)C2)cc1 (relative stereo) [listing 1 of 2 here] | – | –
7 | – | – | 31% | c1ccc(CNCC[C@@H]2CCC[C@@H](c3ccccc3)C2)cc1 (relative stereo) [listing 2 of 2 here] | – | Activity [12]: inactive; Activity ([13]; PC-12, filed as antagonist): 100%
8 | – | – | 11% | c1ccc(CNCC[C@@H]2CCC[C@H](c3ccccc3)C2)cc1 (relative stereo) [listing 2 of 2 here] | Active | Activity [12]: inactive; Activity [11]: Active; Activity [14]: Active; Activity [15]: Active; Activity ([13]; PC-12): inactive; Activity [16]: Active; Activity [17]: Active

Further lines, the molecule ahead of its results:

Row | SMILES | Ki [1] | Ki [2] | inhibition [3] | Activity [5] | also measured
9 | CN(C)CC[C@H]1CCC[C@@H](c2ccccc2)C1 | 0.01 µM | 0.156 µM | – | – | –
10 | NCC[C@@H]1CCC[C@@H](c2ccccc2)C1 | 0.043 µM | – | 15% | – | inhibition [4]: 43%
11 | CN(C)CC[C@@H]1CCC[C@H](c2ccccc2)C1 | 0.014 µM | 0.076 µM | – | – | –
12 | NCC[C@H]1CCC[C@@H](c2ccccc2)C1 | 0.138 µM | – | 14% | – | inhibition [4]: 24%
13 | NCC[C@@H]1CCC[C@H](c2ccccc2)C1 | 0.167 µM | – | 11% | – | inhibition [4]: 38%
14 | NCC[C@H]1CCC[C@H](c2ccccc2)C1 | 0.603 µM | – | 31% | – | inhibition [4]: 60%
15 | CCCN(CCC)CCc1ccc(OC)c(OCCc2ccccc2)c1 | – | – | – | – | Activity [11]: Active
16 | c1ccc(CNCC[C@@H]2CCC[C@@H](c3ccccc3)C2)cc1 [listing 2 of 2 here] | – | – | – | inactive | Selectivity ratio [6]: 35
17 | c1ccc(CNCC[C@@H]2CCC[C@H](c3ccccc3)C2)cc1 [listing 2 of 2 here] | – | – | – | Active | –
18 | CN(C)CCC1CCCC(c2ccccc2)C1 (mixture of isomers) | 0.0042 µM | 0.115 µM | 25% | – | –
19 | c1ccc(CCCCNCCC2CCCC(c3ccccc3)C2)cc1 (mixture of isomers) | 0.003 µM | 0.093 µM | 11% | – | –
20 | c1ccc([C@@H]2CCC[C@@H](CCN3CCCC3)C2)cc1 (relative stereo) | 0.002 µM | 0.033 µM | 28% | – | Activity [12]: inactive; Activity ([13]; PC-12, filed as antagonist): 100%
21 | c1ccc([C@H]2CCC[C@@H](CCN3CCCC3)C2)cc1 (relative stereo) | 0.0036 µM | 0.061 µM | 36% | – | –
22 | c1ccc([C@H]2CCC[C@H](CCN3CCN(c4ccccc4)CC3)C2)cc1 (relative stereo) | 0.013 µM | 0.144 µM | 0% | inactive | –
23 | c1ccc([C@H]2CCC[C@@H](CCN3CCN(c4ccccc4)CC3)C2)cc1 (relative stereo) | 0.016 µM | 0.118 µM | 0% | inactive | –
